Screening results from PubChem BioAssay.
A selection: hits, their analogues and other compounds. The true share with any hit is near 1.6%.
LEDGF integ inh: blocks HIV-1 LEDGF/p75-dependent DNA integration; TR-FRET IN-LEDGF/p75 DNA integration, Eu/Cy5; inhibition, % at 3.7 µM; actives 0.64% (n = 370,000);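 active = inhibition above the screen-wide mean plus 3 SD, cut at about 13% in these data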;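 note: signal is the Cy5 over europium emission ratio at 671 and 618 nm; 0% = plate median of compound wells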
UHRF1 MBD2 ctr: blocks human UHRF1 binding to methylated DNA; Q96T88; UHRF1 binding to methylated oligo, TR-FRET; inhibition, % at 4.4 µM; actives 0.75% (n = 370,000); in the data active = inhibition above about 21%;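 note: UHRF1 SRA domain binding a hemimethylated CpG hairpin DNA probe; 0% = median of test compound wells and 100% = reference inhibitor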
Target sequence (Q96T88 whole entry, looked up, the tested form may be a part): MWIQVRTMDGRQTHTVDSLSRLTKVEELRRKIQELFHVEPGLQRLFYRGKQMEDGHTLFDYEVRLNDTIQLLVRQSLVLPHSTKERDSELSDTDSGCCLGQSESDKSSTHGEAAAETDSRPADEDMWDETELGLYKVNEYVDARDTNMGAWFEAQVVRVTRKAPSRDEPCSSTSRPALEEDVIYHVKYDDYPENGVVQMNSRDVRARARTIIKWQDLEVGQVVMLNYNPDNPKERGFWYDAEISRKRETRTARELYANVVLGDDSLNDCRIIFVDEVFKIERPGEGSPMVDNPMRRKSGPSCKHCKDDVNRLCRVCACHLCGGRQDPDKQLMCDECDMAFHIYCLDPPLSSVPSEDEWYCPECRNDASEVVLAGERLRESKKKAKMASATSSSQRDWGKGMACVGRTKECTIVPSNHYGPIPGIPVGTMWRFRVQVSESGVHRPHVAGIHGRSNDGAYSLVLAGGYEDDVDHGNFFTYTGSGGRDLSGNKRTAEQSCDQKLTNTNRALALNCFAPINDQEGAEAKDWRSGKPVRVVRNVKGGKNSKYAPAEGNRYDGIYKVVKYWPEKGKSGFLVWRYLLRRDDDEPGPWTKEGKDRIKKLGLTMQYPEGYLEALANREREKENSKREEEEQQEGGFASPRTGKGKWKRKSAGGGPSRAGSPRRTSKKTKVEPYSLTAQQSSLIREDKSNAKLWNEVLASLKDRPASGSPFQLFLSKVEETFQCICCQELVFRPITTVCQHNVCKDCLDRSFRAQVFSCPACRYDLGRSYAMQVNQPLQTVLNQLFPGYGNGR
TDP2 absorb: TDP2 (human) inhibition, absorbance primary screen | actives 0.34% (n = 370,000) | O95551 | AID 720702 | recombinant TDP2, T5PNP hydrolysis, p-nitrophenol absorbance 415 nm | inhibition, % at 12.8 µM;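 active = inhibition above the mean of all tested compounds plus 3 SD, set per campaign, cut at about 25% in these data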;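 note: 0% = DMSO with enzyme and 100% = buffer with substrate but no TDP2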
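Evaluation: % inhibition relative to enzyme-containing and enzyme-free wells. Material: recombinant human TDP2. Benchmarks: enzyme-free and DMSO wells. Timing: enzyme reaction with compound for 2 h at 37 °C. Compound dosing: 12.8 µM only. Measured by: p-Nitrophenol epi absorbance. Reagent: T5PNP substrate at 5 mM, a TopII-DNA adduct mimic. Replication: single well per compound.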
MBD2 inh: MBD2-methylated oligo binding inhibition; Q9UBB5; TR-FRET, MBD2 binding to methylated oligonucleotide; inhibition, % at 4.4 µM; actives 0.31% (n = 370,000); in the data active = inhibition above about 13%
IN multimer up: HIV-1 integrase multimerization activation, counter-screen; TR-FRET HIV-1 integrase multimerization, biochemical; activation, % at 7.7 µM; shares compounds with LEDGF integ inh; actives 17% (n = 2,000); AID 1053131; in the data active = activation above about 8.9%
TRFRET interf: counter-screen for LEDGF/p75 integration inhibitors: TR-FRET optical interference; shares compounds with LEDGF integ inh; TR-FRET optical interference counterscreen, HIV-1 IN multimerization; inhibition, % at 7.7 µM; 2,000 tested, under 10 active;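 active = inhibition above the mean over all tested compounds plus 3 SD, which no compound reached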;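 note: 0% = integrase with antibodies and DMSO and 100% = antibodies without integrase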
LEDGF integ conf: LEDGF/p75-dependent HIV-1 integration inhibition, confirmation; shares compounds with LEDGF integ inh; inhibition, % at 3.7 µM; actives 36% (n = 2,000); AID 1053136; TR-FRET LEDGF/p75-dependent HIV-1 integration, biochemical; in the data active = inhibition above about 14%
Active calls of the source: *.

For CCOC(=O)CCCCC(=O)c1[nH]c(=O)[nH]c1CSc1nc(C)cc(C)n1 the results were LEDGF integ inh 26*, UHRF1 MBD2 ctr 4, TDP2 absorb -14, MBD2 inh 5, IN multimer up -1, TRFRET interf 4 and LEDGF integ conf 19*.
Screening Cc1ccc(Cn2nnc3c2-c2cc(F)ccc2S(=O)(=O)N(C(C)(C)C)C3)cc1 returned LEDGF integ inh 2, UHRF1 MBD2 ctr 4, TDP2 absorb -16 and MBD2 inh 3.
Screening CN(Cc1ccccc1)c1cc2c(c3c1ccn3C)C1CCC2C1 (stereo not drawn) returned LEDGF integ inh 52*, UHRF1 MBD2 ctr -4, TDP2 absorb 1, MBD2 inh -2, IN multimer up -1, TRFRET interf 3 and LEDGF integ conf -5.
For COC1=C(Nc2ccc(OC)cc2)C(=O)C(OC)=C(Nc2ccc(OC)cc2)C1=O the results were LEDGF integ inh -4, UHRF1 MBD2 ctr -3, TDP2 absorb 3 and MBD2 inh 2.
Screening Cc1ccc(S(=O)(=O)/N=C2/NC(=O)/C(=C/c3ccc(Br)o3)S2)cc1 returned LEDGF integ inh 38*, UHRF1 MBD2 ctr 81*, TDP2 absorb 1, MBD2 inh 25*, IN multimer up 1, TRFRET interf -5 and LEDGF integ conf 11.
For O=C(NCC1CC1)c1cccc2c1C(=O)c1ccc(N3CCCC3)cc1S2(=O)=O the results were LEDGF integ inh 27*, UHRF1 MBD2 ctr -12, TDP2 absorb 7, MBD2 inh -18, IN multimer up 0, TRFRET interf -2 and LEDGF integ conf -8.
For COc1ccccc1Cc1c(-c2ccco2)nc2cc(C)c(Br)c(C)n12 the results were LEDGF integ inh 14*, UHRF1 MBD2 ctr 25*, TDP2 absorb -4, MBD2 inh 10, IN multimer up 6, TRFRET interf -22 and LEDGF integ conf 21*.
`CCOc1ccc(/C=c2\sc3nc(-c4ccco4)nn3c2=O)cc1OCC` gave LEDGF integ inh 16*, UHRF1 MBD2 ctr 39*, TDP2 absorb -4, MBD2 inh 9, IN multimer up 1, TRFRET interf -4 and LEDGF integ conf 6.
`Cc1ccc(CNC(=O)c2cc3c(=O)n4ccccc4nc3n(Cc3ccco3)c2=N)cc1` gave LEDGF integ inh 16*, UHRF1 MBD2 ctr -4, TDP2 absorb -9, MBD2 inh -5, IN multimer up 9.2*, TRFRET interf -33 and LEDGF integ conf 21*.
Screening O=C(NCCn1cc(SCC(=O)N2CCOCC2)c2ccccc21)c1ccccc1 returned LEDGF integ inh 1, UHRF1 MBD2 ctr -2, TDP2 absorb 8 and MBD2 inh -5.
Screening COc1cccc(Nc2nc(C(N)CC(C)C)cs2)n1 (stereo not drawn) returned LEDGF integ inh 14*, UHRF1 MBD2 ctr -1, TDP2 absorb 0, MBD2 inh 0, IN multimer up -1, TRFRET interf 3 and LEDGF integ conf 5.
Screening Oc1ccc(C=Nc2cccc3ncccc23)c(O)c1 returned LEDGF integ inh 16*, UHRF1 MBD2 ctr -3, TDP2 absorb 9, MBD2 inh -10, IN multimer up 17*, TRFRET interf -60 and LEDGF integ conf 22*.
Screening COC(=O)\C(C(C)=O)=C(/C=C/C=C/N(C)C)N(C)C returned LEDGF integ inh 34*, UHRF1 MBD2 ctr 13, TDP2 absorb 13, MBD2 inh 0, IN multimer up 1, TRFRET interf -5 and LEDGF integ conf 10.
COC(=O)C1CN(C2CCCC2)CCS(=O)(=O)N1Cc1ccc(C)cc1 (stereo not drawn) was read as LEDGF integ inh -3, UHRF1 MBD2 ctr -2, TDP2 absorb 5 and MBD2 inh -1.
`COc1ccc(/C=N\NC(=O)c2cc(O)c(O)c(O)c2)cc1CN1CCN(c2ccc(F)cc2)CC1` gave LEDGF integ inh 20*, UHRF1 MBD2 ctr 11, TDP2 absorb 4, MBD2 inh -1, IN multimer up 37*, TRFRET interf -188 and LEDGF integ conf 38*.
Screening COC(=O)c1cc(-c2ccc(C(C)=O)cc2)c(=O)n2c1CCC2 returned LEDGF integ inh 0, UHRF1 MBD2 ctr -3, TDP2 absorb -3 and MBD2 inh 3.
CSc1nc2c([nH]1)c(=S)n(C)c(=O)n2C was read as LEDGF integ inh 26*, UHRF1 MBD2 ctr -3, TDP2 absorb -3, MBD2 inh -3, IN multimer up 7, TRFRET interf -24 and LEDGF integ conf -10.
`O=C1c2cc(O)c(O)cc2OC(c2ccc(O)c(O)c2)C1O` (stereo not drawn) gave LEDGF integ inh 49*, UHRF1 MBD2 ctr 1, TDP2 absorb -3, MBD2 inh 2, IN multimer up 15*, TRFRET interf -75 and LEDGF integ conf 55*.
Screening O=C(NCC(O)c1ccc([N+](=O)[O-])cc1)Nc1ccccc1 (stereo not drawn) returned LEDGF integ inh 2, UHRF1 MBD2 ctr -2, TDP2 absorb -4 and MBD2 inh -1.
Screening COC(=O)[C@]1(C)N[C@H](CN(C)S(=O)(=O)c2ccc(OC(F)(F)F)cc2)[C@@H]2C(=O)N(Cc3ccccc3)C(=O)[C@@H]21 returned LEDGF integ inh 15*, UHRF1 MBD2 ctr -2, TDP2 absorb 0, MBD2 inh -4, IN multimer up 0, TRFRET interf 1 and LEDGF integ conf -4.
For CC(=O)Nc1ccc2c(O)cc(S(=O)(=O)O)cc2c1 the results were LEDGF integ inh 2, UHRF1 MBD2 ctr 2, TDP2 absorb 5 and MBD2 inh 1.
OCCN1CCN(c2ncnc3c2ncn3[C@H]2CN(Cc3ccc(Cl)cc3)C[C@@H](CO)O2)CC1 was read as LEDGF integ inh -2, UHRF1 MBD2 ctr 2, TDP2 absorb 14 and MBD2 inh 4.
Screening Cc1cccc2cc(CN(Cc3ccc(F)cc3)C(=O)N3CCOCC3)c(=O)[nH]c12 returned LEDGF integ inh 14*, UHRF1 MBD2 ctr 1, TDP2 absorb -3, MBD2 inh 2, IN multimer up 0, TRFRET interf -1 and LEDGF integ conf -13.
`Cc1ccccc1N1CCN(C2CCCN(C(=O)CCC(=O)N(C)C)C2)CC1` (stereo not drawn) gave LEDGF integ inh 1, UHRF1 MBD2 ctr -3, TDP2 absorb -16 and MBD2 inh -1.
Screening COc1ccc(C(=O)N[C@H]2CC[C@@]34CCCN3C(=O)CCC[C@H]4[C@H]2C)cc1 returned LEDGF integ inh -2, UHRF1 MBD2 ctr 2, TDP2 absorb -5 and MBD2 inh -4.
